Laboratory results taken from ChEMBL document CHEMBL1153616, “Synthesis and antiviral activity of new pyrazole and thiazole derivatives” (Eur J Med Chem, 2009).
Values after ≈ are worked out from the molar mass of the structure shown.

Experiments:
[1] = Cytotoxicity against HEL cells assessed as minimum cytotoxic concentration required to cause microscopically detectable alteration in normal cell morphology; format: cell-based; conditions: human
Method in brief: (§1)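 Run in parallel with antiviral assays on uninfected cell cultures; test compounds from 10 mg/ml DMSO stocks in serial dilution. Value is minimum cytotoxic concentration (MCC) producing microscopically detectable alteration of normal cell morphology.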

Human alphaherpesvirus 2 = assay: Antiviral activity against HSV2 G infected in human HEL cells assessed as inhibition of virus-induced cytopathicity after 3 days; format: functional, organism-based; conditions: Human alphaherpesvirus 2, strain G, 72 h
Method in brief: (§2)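 Confluent cell monolayers infected with 100 CCID50 virus; after 2 h adsorption at 37 °C, virus removed and serial compound dilutions added (DMSO stocks 10 mg/ml). Incubated 37 °C for 3 days until complete CPE in untreated virus control. EC50 = concentration protecting 50% of infected cells from viral cytopathogenicity; ">" marks highest concentration tested.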

Vaccinia virus = assay: Antiviral activity against Vaccinia virus infected in human HEL cells assessed as inhibition of virus-induced cytopathicity after 3 days; format: functional, organism-based; conditions: Orthopoxvirus vaccinia, 72 h
[2] = system: Vesicular stomatitis virus; assay: Antiviral activity against Vesicular stomatitis virus infected in human HEL cells assessed as inhibition of virus-induced cytopathicity after 3 days; format: functional, organism-based; conditions: 72 h
Human alphaherpesvirus 1 [3] = assay: Antiviral activity against thymidine kinase-deficient ACV-resistant HSV1 KOS infected in human HEL cells assessed as inhibition of virus-induced cytopathicity after 3 days; format: functional, organism-based; conditions: Human alphaherpesvirus 1, KOS, 72 h
[4] = Cytotoxicity against human HeLa cells assessed as minimum cytotoxic concentration required to cause microscopically detectable alteration in normal cell morphology; format: cell-based; method in brief: as §1
[5] = system: Vesicular stomatitis virus; assay: Antiviral activity against Vesicular stomatitis virus infected in human HeLa cells assessed as inhibition of virus-induced cytopathicity after 3 days; format: functional, organism-based; conditions: 72 h
Human alphaherpesvirus 1 [6] = assay: Antiviral activity against HSV1 KOS infected in human HEL cells assessed as inhibition of virus-induced cytopathicity after 3 days; format: functional, organism-based; conditions: Human alphaherpesvirus 1, KOS, 72 h
Coxsackievirus B4 [7] = assay: Antiviral activity against Coxsackievirus B4 infected in human HeLa cells assessed as inhibition of virus-induced cytopathicity after 3 days; format: functional, organism-based; conditions: Enterovirus B, 72 h
Method in brief: (§3)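 Confluent cell monolayers infected with 100 CCID50 virus; after 2 h adsorption at 37 °C, virus removed and serial compound dilutions added (DMSO stocks 10 mg/ml). Incubated 37 °C for 3 days until complete CPE in untreated virus control.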

[8] = system: Respiratory syncytial virus; assay: Antiviral activity against RSV infected in human HeLa cells assessed as inhibition of virus-induced cytopathicity after 3 days; format: functional, organism-based; conditions: 72 h; method in brief: as §2
[9] = Cytotoxicity against african green monkey Vero cells assessed as minimum cytotoxic concentration required to cause microscopically detectable alteration in normal cell morphology; format: cell-based; conditions: chlorocebus sabaeus; method in brief: as §1
Human respirovirus 3 = assay: Antiviral activity against Parainfluenza virus type 3 infected in african green monkey Vero cells assessed as inhibition of virus-induced cytopathicity after 3 days; format: functional, organism-based; conditions: Human respirovirus 3, Vero, 72 h; method in brief: as §2
[10] = system: Mammalian orthoreovirus 1; assay: Antiviral activity against Reovirus 1 infected in african green monkey Vero cells assessed as inhibition of virus-induced cytopathicity after 3 days; format: functional, organism-based; conditions: Mammalian orthoreovirus 1, Vero, 72 h; method in brief: as §2
Sindbis virus = assay: Antiviral activity against Sindbis virus infected in african green monkey Vero cells assessed as inhibition of virus-induced cytopathicity after 3 days postinfection; format: functional, organism-based; conditions: 72 h; method in brief: as §2
Coxsackievirus B4 [11] = assay: Antiviral activity against Coxsackievirus B4 infected in african green monkey Vero cells assessed as inhibition of virus-induced cytopathicity after 3 days; format: functional, organism-based; conditions: Enterovirus B, 72 h; method in brief: as §2
Punta Toro virus = assay: Antiviral activity against Punta Toro virus infected in african green monkey Vero cells assessed as inhibition of virus-induced cytopathicity after 3 days; format: functional, organism-based; conditions: 72 h; method in brief: as §3

Structure (SMILES) | MCC [1] | EC50 (Human alphaherpesvirus 2) | EC50 (Vaccinia virus) | EC50 [2] | EC50 (Human alphaherpesvirus 1 [3]) | MCC [4] | EC50 [5] | EC50 (Human alphaherpesvirus 1 [6]) | EC50 (Coxsackievirus B4 [7]) | EC50 [8] | MCC [9] | EC50 (Human respirovirus 3) | EC50 [10] | EC50 (Sindbis virus) | EC50 (Coxsackievirus B4 [11]) | EC50 (Punta Toro virus)
Clc1ccc(-c2csc(N3N=C(c4ccc(Br)cc4)CC3c3ccc(OCc4ccccc4)cc3)n2)cc1 (configuration not stated) | > 100 µg/mL | > 100 µg/mL | > 100 µg/mL | > 100 µg/mL | > 100 µg/mL | > 100 µg/mL | > 100 µg/mL | > 100 µg/mL | > 100 µg/mL | > 100 µg/mL | > 100 µg/mL | > 100 µg/mL | > 100 µg/mL | > 100 µg/mL | > 100 µg/mL | > 100 µg/mL
NC(=S)N1N=C(c2ccccc2)CC1c1ccc(OCc2ccccc2)cc1 (configuration not stated) | 100 µg/mL | > 20 µg/mL | > 20 µg/mL | > 20 µg/mL | > 20 µg/mL | ≥ 20 µg/mL | > 20 µg/mL | > 20 µg/mL | > 20 µg/mL | > 20 µg/mL | 100 µg/mL | > 20 µg/mL | > 20 µg/mL | > 20 µg/mL | > 20 µg/mL | > 20 µg/mL
Nc1nc2c(ncn2COC(CO)CO)c(=O)[nH]1 [GANCICLOVIR] | > 100 µg/mL | 0.08 µg/mL (≈ 0.313 µM) | > 100 µg/mL | > 100 µg/mL | 6 µg/mL (≈ 23.5 µM) | – | – | 0.08 µg/mL (≈ 0.313 µM) | – | – | – | – | – | – | – | –
O=C1CSC(N2N=C(c3ccc(Br)cc3)CC2c2ccc(OCc3ccccc3)cc2)=N1 (configuration not stated) | 100 µg/mL | > 20 µg/mL | > 20 µg/mL | > 20 µg/mL | > 20 µg/mL | > 100 µg/mL | > 100 µg/mL | > 20 µg/mL | > 100 µg/mL | > 100 µg/mL | 100 µg/mL | > 20 µg/mL | > 20 µg/mL | > 20 µg/mL | > 20 µg/mL | > 20 µg/mL
Cc1ccc(-c2csc(N3N=C(c4ccc(Br)cc4)CC3c3ccc(OCc4ccccc4)cc3)n2)cc1 (configuration not stated) | 100 µg/mL | > 20 µg/mL | > 20 µg/mL | > 20 µg/mL | > 20 µg/mL | > 100 µg/mL | > 100 µg/mL | > 20 µg/mL | > 100 µg/mL | > 100 µg/mL | 100 µg/mL | > 20 µg/mL | > 20 µg/mL | > 20 µg/mL | > 20 µg/mL | > 20 µg/mL
NC(=O)c1ncn([C@@H]2O[C@H](CO)[C@@H](O)[C@H]2O)n1 [RIBAVIRIN] | > 250 µg/mL | > 250 µg/mL | 146 µg/mL (≈ 598 µM) | > 250 µg/mL | > 250 µg/mL | > 250 µg/mL | 29 µg/mL (≈ 119 µM) | > 250 µg/mL | – | 10 µg/mL (≈ 40.9 µM) | > 250 µg/mL | 45 µg/mL (≈ 184 µM) | > 250 µg/mL | > 250 µg/mL | > 250 µg/mL | –
O=c1[nH]c(=O)n([C@H]2C[C@H](O)[C@@H](CO)O2)cc1/C=C/Br [BRIVUDINE] | > 250 µg/mL | 126 µg/mL (≈ 378 µM) | 10 µg/mL (≈ 30 µM) | > 250 µg/mL | > 250 µg/mL | – | – | 0.08 µg/mL (≈ 0.24 µM) | – | – | – | – | – | – | – | –
Clc1ccc(C2=NN(c3nc(-c4ccc(Cl)cc4)cs3)C(c3ccc(OCc4ccccc4)cc3)C2)cc1 (configuration not stated) | > 100 µg/mL | > 100 µg/mL | > 100 µg/mL | > 100 µg/mL | > 100 µg/mL | > 100 µg/mL | > 100 µg/mL | > 100 µg/mL | > 100 µg/mL | > 100 µg/mL | 100 µg/mL | > 20 µg/mL | > 20 µg/mL | > 20 µg/mL | > 20 µg/mL | > 20 µg/mL
Nc1ccn(C[C@@H](CO)OCP(=O)(O)O)c(=O)n1.O.O [CIDOFOVIR] | > 250 µg/mL | 5 µg/mL | 10 µg/mL | > 250 µg/mL | 5 µg/mL | – | – | 3 µg/mL | – | – | – | – | – | – | – | –
Nc1ncnc2c1ncn2C[C@H](O)CO [(S)-DHPA] | – | – | – | – | – | > 250 µg/mL | > 250 µg/mL | – | > 250 µg/mL | > 250 µg/mL | > 250 µg/mL | > 250 µg/mL | > 250 µg/mL | > 250 µg/mL | > 250 µg/mL | > 250 µg/mL
